From PubChem
A selection: hits, their analogues and other compounds. The true share with any hit is near 1%.
Tn6 DDE FP: inhibitors of Tn6 peptide binding to fibrin DD(E), primary screen, biochemical, fluorescence polarization, human fibrin, Tn6 probe; 370,000 tested, 0.21% active; Fibrinogen beta chain (Homo sapiens), P02675; inhibition, % at 8.3 µM; Fibrin DD(E) TRITC-Tn6 fluorescence polarization displacement; AID 720509, 2013;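 active = inhibition above a per-campaign cutoff: mean of compounds within control limits plus 3 SD, cut at about 15% in these data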
Target sequence (P02675 whole entry, looked up): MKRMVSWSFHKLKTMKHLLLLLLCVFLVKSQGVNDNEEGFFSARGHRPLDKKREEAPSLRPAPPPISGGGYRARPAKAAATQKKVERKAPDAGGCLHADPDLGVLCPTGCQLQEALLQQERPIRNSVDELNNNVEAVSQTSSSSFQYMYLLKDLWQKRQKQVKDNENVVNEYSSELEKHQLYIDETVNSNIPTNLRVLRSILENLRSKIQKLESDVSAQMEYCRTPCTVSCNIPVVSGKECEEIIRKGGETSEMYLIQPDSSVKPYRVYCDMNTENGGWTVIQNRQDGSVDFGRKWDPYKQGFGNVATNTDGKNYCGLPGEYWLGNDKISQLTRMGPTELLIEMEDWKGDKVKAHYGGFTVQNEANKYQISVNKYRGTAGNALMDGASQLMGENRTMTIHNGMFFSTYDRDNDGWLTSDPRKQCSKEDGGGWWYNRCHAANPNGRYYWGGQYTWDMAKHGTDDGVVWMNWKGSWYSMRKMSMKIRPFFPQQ
Neddyl block: inhibitors of cullin neddylation, primary screen, biochemical, TR-FRET, uHTS, NAE and Ubc12. inhibition, % at 25 µM. 360,000 tested, 0.58% active; in the data active = inhibition above about 36%
PKA-R2B activ: activators of PKA-R2B holoenzyme, primary screen, biochemical, fluorescence polarization, Cy5-IP20, human. activation, % at 11.4 µM. 340,000 tested, 0.079% active. cAMP-dependent protein kinase catalytic subunit beta (Homo sapiens) + cAMP-dependent …. PKA-R2B holoenzyme dissociation; R2B truncated from residue 108, S112A mutant; 0% DMSO only, 100% 113 µM cGMP. AID 504700, 2011;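 active = activation above a cutoff set at the mean over all compounds plus 3 SD, cut at about 18% in these data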;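 note: higher means more holoenzyme dissociation and a rise in polarization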
PKA-R1A act: activators of PKA-R1A holoenzyme, primary screen, biochemical, fluorescence polarization, Cy5-IP20, bovine R1A, mouse PKAc; 340,000 tested, 0.083% active; PKA-R1A dissociation; scaled: DMSO 0%, 113 µM cGMP 100%; AID 504707, 2011; activation, % at 11.4 µM; cAMP-dependent protein kinase type I-alpha regulatory subunit (Bos taurus) + …;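 active = percent activation above the mean of all tested compounds plus 3 SD, cut at about 19% in these data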;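 note: higher means more PKAc released from R1A so a rise in polarization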
Tn7 DDE FP: inhibitors of Tn7 peptide binding to fibrin DD(E), primary screen, biochemical, fluorescence polarization, human fibrin, Tn7 probe; Fibrinogen beta chain (Homo sapiens), P02675; FP displacement of FITC-Tn7 peptide from fibrin DD(E); 0% = median of compound wells per plate; inhibition, % at 8.3 µM; 370,000 tested, 0.13% active;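 active = inhibition above the mean of compounds falling within the control limits plus 3 SD of them, cut at about 14% in these data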
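Assay system: human fibrin DD(E) protein / Input: 2 µM fibrin DD(E) / Benchmarks: high control of 10 µM Aha-Tn7 peptide / Measured by: fluorescence polarization of the labelled Tn7 tracer / Medium: Tris buffer with calcium and detergent, pH 7.8 / Timing: 10 min compound pre-incubation, 3 h probe incubation at room temperature / Repeats: one replicate per compound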
Neddyl conf: blockade of NEDD8 conjugation to cullin – biochemical, TR-FRET, single concentration, confirmation. shares compounds with Neddyl block. TR-FRET cullin neddylation biochemical assay. calls only at 25 µM. 1,800 tested, 13% active; in the data active = inhibition above about 40%;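 note: neddylation substrate is the cullin 1 ring ligase complex with SKP2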
Each line names hits and unclear results; the compound was inactive in the other large screens (follow-up assays come after a bar, where shown).

COc1ccc(S(=O)(=O)N(CC(=O)O)c2ccccn2)cc1	Neddyl block 40 | Neddyl conf inactive
O=C(c1cc(Br)ccc1Cl)N1CCN(c2ccc(N3CCOCC3)nn2)CC1	Neddyl block 60
CC(=O)c1c(C)[nH]c(C(=O)COc2ccc3ccc(=O)oc3c2)c1C	Neddyl block 46.7 | Neddyl conf inactive
CCCCN(C)C1=Nc2cccc3cccc1c23	Neddyl block 39 | Neddyl conf inactive
O=C(c1ccc(F)cc1)N1CCN(c2ccc(N3CCOCC3)nn2)CC1	none (not shown: Neddyl block)
CC(=C\C=O)/C(C)=C/CC[C@@H]1O[C@@H]2C[C@@H]3O[C@](C)(C[C@H]4C[C@H](O)[C@@H]5O[C@@H]6C[C@H](O)[C@@H](C)O[C@@]6(C)CC[C@H]5O4)[C@@H](O)CC[C@@]3(C)O[C@H]2[C@@H](O)[C@@H]1C	none (no result: Neddyl block, PKA-R2B activ, PKA-R1A act)
CC(=O)N1CCC2(CC1)C/C(=N\NC(=S)Nc1ccccc1C)c1cc(O)ccc1O2	none (not shown: Neddyl block)
CN(C)c1ccc(/C=N/NC(=O)c2cccc(N3CCCC3=O)c2)cc1	Neddyl block 42 | Neddyl conf inactive
CCC(=O)OCCCN1CCC2(CCC(c3ccccc3)CC2)C1=O (stereo unspecified)	none (no result: Neddyl block, PKA-R2B activ, PKA-R1A act)
CCOc1ccc(/C=N/NC(=O)c2nnn(-c3nonc3N)c2-c2ccc(OCC)cc2)cc1	none
Cc1cc2c(c(=O)o1)[C@@]1(C(=O)N(C)c3ccccc31)C1=C(CCC1=O)O2	none (no result: Neddyl block, PKA-R2B activ, PKA-R1A act)
COc1cccc(/C=C/C(=O)OCC(=O)Nc2nnc(-c3ccccc3)o2)c1	Neddyl block 47.4 (no result: Tn6 DDE FP, Tn7 DDE FP) | Neddyl conf inactive
Cc1cc(=O)oc2cc(OCc3nnc(-c4ccccc4Br)o3)ccc12	Neddyl block 44 | Neddyl conf inactive
COc1ccc(CCNC(=O)c2cc3c(=O)n4ccccc4nc3n(CCN3CCOCC3)c2=N)cc1	Neddyl block 40.4 | Neddyl conf inactive
CCOC(=O)N1CCC(Nc2cc(C)nc3c(-c4ccccc4OC)c(C)nn23)CC1	Neddyl block 40.3 | Neddyl conf inactive
COc1ccc2oc(C(=O)OCC(=O)N(C)c3ccccc3)c(C)c2c1	Neddyl block 55
C/C(=N\NC(=O)c1c(Cl)cnn1C)c1ccc(NC(=O)c2ccc(Br)o2)cc1	Neddyl block 40.9 | Neddyl conf inactive
CC(C)[C@H](NC(=O)c1ccccc1)C(=O)Nc1cccc(S(=O)(=O)N2CCOCC2)c1	none
CC(=O)C1=C(C)N(Cc2ccc(Br)cc2)C(=S)NC1c1ccc(F)cc1 (stereo unspecified)	none (no result: Neddyl block, PKA-R2B activ, PKA-R1A act)
O=[N+]([O-])c1cc(-c2nnc(-c3ccccc3)o2)ccc1Oc1ccc(Cl)cc1	none
CCNC(=O)Nc1ccc2c(c1)C(=O)N(C)[C@H]1CC[C@@H](CC(=O)NCCN3CCCC3)O[C@@H]1CO2	none (no result: Neddyl block, PKA-R2B activ, PKA-R1A act)
C[C@H]1COc2cc(Br)ccc2S(=O)(=O)N1Cc1cn(Cc2ccco2)nn1	none (no result: Neddyl block, PKA-R2B activ, PKA-R1A act)
Cn1ncc2c(Nc3ccc(Cl)cc3)ncnc21	none
CCn1c(SCC(=O)NN=Cc2c[nH]c3ccccc23)nc2ccccc21	none (no result: Neddyl block, PKA-R2B activ, PKA-R1A act)
C#CCNC(=O)C[C@H]1C[C@@]2(C(=O)OC)C(=C[C@H](C(C)(C)C)O[C@@H]2C)N(Cc2ccc3c(c2)OCO3)C1=O	none (no result: Neddyl block, PKA-R2B activ, PKA-R1A act)
Cc1ccc(-c2c(C#N)c(N)nc3c2CCCC3)o1	Neddyl block 44.5 | Neddyl conf inactive
COC(=O)C[C@@H]1C[C@H]2c3cc(NC(=O)Nc4ccccc4F)ccc3O[C@H]2[C@@H](CO)O1	none (no result: Neddyl block, PKA-R2B activ, PKA-R1A act)
Fc1ccc(-c2cc(C(F)(F)F)n3ncnc3n2)cc1	Neddyl block 47
CC(C)(CNC(=O)c1ccccc1NS(C)(=O)=O)N1CCCCC1	Neddyl block 45 | Neddyl conf inactive
O=C(N/N=C/c1cn(-c2ccccc2)nc1-c1ccccc1)c1ccco1	Neddyl block 41 | Neddyl conf inactive
COc1ccc(NC(=O)COc2ccc3c(C)cc(=O)oc3c2)cc1S(=O)(=O)N1CCCCC1	Neddyl block 43
Cc1ccc2nc(Cl)c(C3CC(c4cccs4)=NN3C(=O)CCC(=O)O)cc2c1 (stereo unspecified)	none
CCN1CCc2nc3sc(C(=O)Nc4cccnc4Cl)c(N)c3cc2C1	Neddyl block 40 | Neddyl conf inactive
O=C(Nc1ccc(S(=O)(=O)Nc2nccs2)cc1)C1CC(=O)N(c2ccc(Cl)cc2)C1 (stereo unspecified)	none
O=c1[nH]c2cc3c(cc2cc1CN(CCO)S(=O)(=O)c1ccccc1)OCCO3	Neddyl block 36.9 (not shown: Tn6 DDE FP, Tn7 DDE FP)
COc1ccc(/C=N/NC(=O)c2ccccc2O)cc1Cn1cc(Cl)cn1	Neddyl block 48 | Neddyl conf active
O=C(Cc1cccs1)NC1CCCCN(Cc2ccc(Cl)cc2)C1=O (stereo unspecified)	none (no result: Neddyl block, PKA-R2B activ, PKA-R1A act)
O=C(NCCCc1ccccc1)[C@H](Cc1ccccc1)NC1(C(=O)NCCc2c[nH]c3ccccc23)CCOCC1	none (no result: Neddyl block, PKA-R2B activ, PKA-R1A act)
CCSc1nc2c(c(-c3ccc(C)o3)c1C#N)CCCC2	none
CCC(=O)Nc1cc2c(C)cc(=O)oc2cc1C	Neddyl block 49.7
O=C(CN1c2cccc3cccc(c23)S1(=O)=O)NCc1ccc(F)cc1	Neddyl block 45.8 | Neddyl conf active
O=C(Cn1c(-c2cncs2)nc2ccccc21)N1CCOCC1	none (no result: Neddyl block, PKA-R2B activ, PKA-R1A act)
O=C1CC(N2CCCC2)=NC(=O)N1c1ccc(Br)cc1	none (no result: Neddyl block, PKA-R2B activ, PKA-R1A act)
Cc1ccc(-c2nn(-c3ccccc3)cc2C2CC(c3cccs3)=NN2C(=O)CCC(=O)O)cc1 (stereo unspecified)	Neddyl block 41 | Neddyl conf inactive
c1ccc(Cn2ncc3c(Nc4ccccc4)ncnc32)cc1	none
O=C(Nc1ccc2ccccc2c1)NC1CCCCN(Cc2cccc(Cl)c2)C1=O (stereo unspecified)	none (no result: Neddyl block, PKA-R2B activ, PKA-R1A act)
Cc1cc(Nc2ccc(Cl)cc2)n(-c2ccccc2)n1	none
CCC[C@H](/C=C/C(=O)OC(C)(C)C)Sc1ccc(N)cc1	none (no result: Neddyl block, PKA-R2B activ, PKA-R1A act)
CC(c1ccccc1)N1CC[C@H]2C=CC[C@@H](C(=O)Nc3cccc(Cl)c3)[C@H]2C1=O (stereo partly specified)	none (no result: Neddyl block, PKA-R2B activ, PKA-R1A act)
COC(=O)C1CCC(CNC(=O)C(Cc2ccc3c(c2)OCO3)NC(C)=O)CC1 (stereo unspecified)	none (no result: Neddyl block, PKA-R2B activ, PKA-R1A act)
Cc1cc(=O)oc2c(C)c(OC3CCCCC3=O)ccc12 (stereo unspecified)	Neddyl block 44 | Neddyl conf active
COc1cc(C(=O)NN=Cc2ccc(N(C)C)cc2)cc(OC)c1OC	Neddyl block 45 | Neddyl conf active
